PGC1a acetyl inh – lowers PGC1a acetylation signal in U2OS cells. inhibition, % at 15.6 µM. AlphaScreen anti-acetyl-lysine; with virally co-expressed GCN5 acetyltransferase. hit rate 0.17% among 350,000;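 active = every replicate shows inhibition of at least 40%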;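 note: 0% = neutral control wells and 100% = positive control wells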
SIRT5 inh – inhibitors of human sirtuin-5 desuccinylase; Q9NXA8; Purified SirT5, succinyl-peptide AMC, trypsin-coupled fluorescence; inhibition, % at 15 µM; hit rate 1.1% among 330,000; in the data active = inhibition above about 15%
Target sequence (Q9NXA8 whole entry, looked up): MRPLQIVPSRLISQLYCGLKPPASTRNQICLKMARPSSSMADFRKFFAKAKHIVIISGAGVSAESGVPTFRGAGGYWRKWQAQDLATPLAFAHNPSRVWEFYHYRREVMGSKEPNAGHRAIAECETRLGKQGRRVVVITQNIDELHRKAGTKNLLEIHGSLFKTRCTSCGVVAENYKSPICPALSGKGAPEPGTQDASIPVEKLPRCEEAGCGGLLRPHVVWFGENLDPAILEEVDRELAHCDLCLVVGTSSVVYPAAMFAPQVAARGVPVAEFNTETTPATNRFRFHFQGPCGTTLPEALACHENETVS
Statin myotox sup – protects C2C12 myotubes from simvastatin toxicity | ATP luminescence, 48 h; scaled: DMSO 0, geranylgeraniol control 100 | rescue of ATP level, % at 7.49 µM | hit rate 0.78% among 330,000;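 active = mean ATP rescue above about 67%, or every replicate alone reaching that limit, limit read from the data, passing the limit was not always enough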;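 note: myotubes were challenged with 10 µM simvastatin during compound exposure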
S100A4 inh HTS – blocks human S100A4 binding to myosin IIA peptide; P26447; S100A4/TAMRA-MyoIIA peptide fluorescence polarization; inhibition, % at 10.7 µM; hit rate 0.14% among 360,000;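 active = mean inhibition of at least 70% across replicates, with every replicate also reaching that level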
Target sequence (P26447 whole entry, looked up): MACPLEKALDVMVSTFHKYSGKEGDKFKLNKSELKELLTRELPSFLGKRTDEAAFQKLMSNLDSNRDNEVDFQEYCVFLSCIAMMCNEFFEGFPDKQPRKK
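Assay system: human S100A4 monomer with TAMRA-labelled myosin IIA peptide / Buffer or medium: Calcium-containing HEPES buffer, pH 7.2 / Reagent: TAMRA-labelled myosin IIA heavy-chain peptide probe, 5 nM / Compound: one dose per compound / Timing: polarization read 5 min after assay mix addition, stable 5–60 min / Benchmarks: neutral control DMSO, positive control TFP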
Cneo AK release – Cryptococcus neoformans lysis via adenylate kinase release; C. neoformans lysis, adenylate kinase release luminescence, 4 h; normalised: neutral wells 0, clomiphene wells 100; lysis activity, % at 15 µM; hit rate 0.2% among 360,000; AID 651654;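 active = mean lysis activity across replicates of at least 80%, whatever share of replicates individually reach that level; inactive = mean lysis activity below 80%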
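Material – log-phase Cryptococcus neoformans yeast cells · Input – 5 × 10^6 yeast cells/mL · Medium – fresh YPD growth medium · Doses – single compound concentration per well · Timing – static 4 h at 37 °C with compound, 1 h detection · Detection – adenylate kinase release luminescence · Read-out – signal increase indicating cell lysis · Control set – Clomiphene as positive lysis control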
rRNA inh HTS – selective bacterial rRNA inhibition in E. coli; GFP signal change (wild-type ribosome), % (test concentration not listed); AID 720706; hit rate 1.6% among 350,000; E. coli WT GFP vs humanized-ribosome RFP mutants, fluorescence, 24 h; active compounds read low; DMSO median 0, no signal -100;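 active = significant combined selectivity score with lowered wild-type GFP, culture density cut under 30%, mutant RFP and density less affected; inactive = any of these conditions unmet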
Active calls of the source: *; nt = no result given. Compounds with a hit are over-represented: about 3% of the library has one in this group of screens.

SMILES | PGC1a acetyl inh | SIRT5 inh | Statin myotox sup | S100A4 inh HTS | Cneo AK release | rRNA inh HTS
C[C@H]1CN([C@@H](C)CO)C(=O)c2cccc(NC(=O)Nc3ccccc3)c2O[C@@H]1CN(C)Cc1ccc(Cl)c(Cl)c1 | 8.5 | -0.3 | -30.6 | -11.6 | 0.1 | -3.7
CC(C)[C@H]1C(=O)N[C@H](c2cccc(Cl)c2)CC=CC[C@@H](C)Oc2ccccc2C(=O)N1C (mixture of isomers) | nt | nt | nt | nt | nt | -7.9
COc1cc(Br)c(CNc2cc(C)ccc2C)cc1OC | -0.1 | 6.4 | 0.8 | -2.0 | 2.9 | -24.1*
C[C@@H]1CN([C@H](C)CO)C(=O)c2cc(NC(=O)C3CC3)ccc2O[C@@H]1CN(C)Cc1ccc2c(c1)OCO2 | 18.1 | 16.6* | 18.2 | 14.3 | 1.3 | 0.1
COC(=O)c1cc(S(=O)(=O)NCc2ccc(Br)cc2)c[nH]1 | -0.8 | 21.8* | 1.7 | -6.5 | -0.5 | -0.7
Nc1nc(C2CC2)c(Sc2sc(N)nc2C2CC2)s1 | -9.2 | nt | 69.4* | nt | -2.1 | nt
COCCNC(=O)C[C@H]1CC[C@@H]2[C@H](COC[C@H](O)CN2S(=O)(=O)c2ccccc2C)O1 | -0.1 | 9.6 | -0.8 | 9.0 | 103.0* | 3.4
CN(C)S(=O)(=O)c1cccc(NC(=O)c2n[nH]c(=O)c3ccccc23)c1 | 11.9 | 3.9 | nt | 5.6 | nt | -25.9*
COc1ccc(N(C)S(=O)(=O)c2cccc(C(=O)OCC(=O)c3c(N)n(C)c(=O)n(C)c3=O)c2)cc1 | 12.4 | nt | -5.9 | 13.8 | -1.6 | -11.7
O=S1(=O)N[C@H](Cc2ccccc2)COc2cc(N3CCCCC3)ccc21 | nt | -12.6 | nt | -8.0 | nt | -2.2
CCCCN(C(=O)c1c(CC)noc1C)c1c(N)n(CCC)c(=O)[nH]c1=O | nt | -3.0 | nt | 0.6 | nt | 1.0
COCCn1c(C)c(C)c2c(NCCc3ccccc3)ncnc21 | 51.4* | -2.4 | -1.0 | -2.0 | -6.3 | 2.4
COc1cccc(C(=O)NCC(=O)OCC(=O)C(C)(C)C)c1 | -5.6 | -2.1 | nt | -4.2 | 2.8 | 13.1
CC(C)CC#Cc1ccc2c(c1)O[C@@H](CN(C)C(=O)C1CC1)[C@H](C)CN([C@H](C)CO)S2(=O)=O | -12.2 | nt | -38.9 | nt | nt | -3.7
O=C(Nc1ccc(Cl)c(Cl)c1)Nc1nccs1 | -1.4 | -1.0 | -53.4 | 7.4 | -1.7 | -25.6*
O=C(O)c1c(-c2ccccc2)oc2ccc(O)cc12 | -3.3 | -4.0 | 1.1 | 1.4 | 0.2 | 6.6
C[C@@H]1CCCCO[C@H](CN(C)C(=O)Nc2ccc(F)cc2)[C@@H](C)CN([C@H](C)CO)C(=O)c2cc(NS(C)(=O)=O)ccc2O1 | -5.0 | -0.7 | nt | 15.1 | 2.7 | 2.3
O=C1CC[C@@H](CN(Cc2ccccc2)Cc2cn[nH]c2-c2cc3ccccc3o2)N1 | nt | -4.5 | nt | -5.6 | -0.5 | -24.4*
C[C@@H]1CN([C@@H](C)CO)C(=O)c2cc(-c3ccccc3)cnc2O[C@@H]1CN(C)Cc1ccc(C(=O)O)cc1 | 1.6 | -2.2 | -0.7 | 23.2 | -0.8 | -0.8
CCCC#Cc1ccc2c(c1)O[C@H](CN(C)C)[C@H](C)CN([C@@H](C)CO)S2(=O)=O | 1.5 | -2.3 | 9.3 | 3.7 | 2.4 | 4.2
COc1ccccc1NS(=O)(=O)c1ccc(OC)c(OC)c1 | 2.7 | -3.3 | 21.7 | -4.9 | -0.9 | -2.5
O=C(CNCc1cccc2ccccc12)Nc1ccccc1[N+](=O)[O-] | -9.1 | -4.3 | nt | -2.1 | nt | -30.6*
C=CC[C@@H](CC(=O)N[C@H](CO)Cc1ccccc1)C(=O)N[C@H](C)COC(=O)[C@@H](CC=C)CC(=O)OC(C)(C)C | -6.9 | nt | 6.4 | -1.6 | -0.4 | 6.7
Cc1noc(C)c1S(=O)(=O)Nc1ccc2c(c1)CC(=O)N([C@@H](C)CO)C[C@H](C)[C@H](CN(C)S(=O)(=O)c1ccc(F)cc1)O2 | -2.5 | -0.1 | -1.7 | 14.6 | -0.6 | 1.5
CCOC(=O)Nc1ccc(C(=O)Oc2ccccc2)c(O)c1 | 9.7 | -2.9 | -2.9 | 2.5 | 0.4 | -32.1*
SMILES | PGC1a acetyl inh | SIRT5 inh | Statin myotox sup | S100A4 inh HTS | Cneo AK release | rRNA inh HTS
COc1ccccc1Oc1ccc2c(c1)C(=O)N(CC(=O)O)C2=O | nt | -1.9 | 13.0 | -1.5 | 0.0 | 2.3
COc1cc(/C=C/c2cc(C(=O)O)c3ccccc3n2)ccc1OC(F)F | 15.1 | 2.9 | 3.7 | -2.3 | nt | -25.9*
Cc1ccc(OCc2ccc(C(=O)NN)o2)cc1C | 0.8 | -1.2 | 8.6 | 1.1 | -3.6 | -31.8*
CCOc1cc(C(=O)NCCOC)ccc1OC | 1.1 | nt | 120.5* | nt | -2.5 | nt
C[C@H](CO)N1C[C@H](C)[C@@H](CN(C)CC2CCCC2)Oc2ncc(C#Cc3ccccn3)cc2C1=O | -9.9 | nt | 28.0 | nt | nt | -0.6
Cc1cc(=O)oc2c3c(cc(OCC(=O)N[C@@H](Cc4ccccc4)C(=O)O)c12)OC(C)(C)CC3 | 5.3 | -51.2 | 8.0 | -0.2 | -0.1 | -31.2*
C/C=C/c1cnc2c(c1)C(=O)N([C@@H](C)CO)C[C@H](C)[C@@H](CN(C)C(=O)NC1CCCC1)O2 | -7.9 | 17.2* | 6.4 | 0.2 | 4.5 | -0.4
C/C=C/c1ccc2c(c1)O[C@H](CN(C)Cc1ccc(C(=O)O)cc1)[C@@H](C)CN([C@H](C)CO)S2(=O)=O | -7.0 | -1.0 | -5.4 | -3.2 | -5.3 | -2.6
COc1ccc(NC(=S)N2CCN(Cc3ccccc3)CC2)cc1 | 4.6 | 93.9* | nt | -3.5 | nt | -1.8
C[C@@H]1CN([C@@H](C)CO)C(=O)c2cc(-c3ccc(C#N)cc3)cnc2O[C@@H]1CN(C)C(=O)Nc1ccc(C(F)(F)F)cc1 | 2.7 | 6.8 | 2.3 | 3.6 | 18.8 | -11.4
C=C1CCN(c2ccc(C(=O)NCc3ccc(C)cc3)cc2[N+](=O)[O-])CC1 | -2.8 | 1.7 | 120.4* | -2.6 | -0.2 | 13.4
COC(=O)c1ccc(/C=C2\SC(=S)N(CCCC(=O)N3CCOCC3)C2=O)cc1 | 0.5 | -2.0 | -3.5 | -6.5 | 3.4 | 6.2
Cc1ccc(S(=O)(=O)N[C@@H]2CC[C@H](CC(=O)NCc3ccccc3F)O[C@H]2CO)cc1 | 10.5 | -0.9 | 0.0 | 1.3 | 0.8 | 1.3
C[C@H](CO)N1C[C@H](C)[C@H](CN(C)C(=O)C2CCCCC2)Oc2ncc(C#CC3CCCC3)cc2C1=O | 5.7 | 8.9 | -11.9 | 5.8 | 1.3 | 3.7
CN(CC(=O)Nc1cccc(F)c1)C(=O)CN1c2cccc3cccc(c23)S1(=O)=O | nt | -1.8 | 1.9 | -2.0 | 0.9 | -40.4*
COCC(=O)N1CC2(C1)[C@H](c1ccc(-c3ccccc3)cc1)[C@H](CO)N2C(=O)COC | 6.1 | -1.8 | nt | -27.3 | nt | -0.1
C[C@H]1CCCCO[C@@H](CN(C)S(=O)(=O)c2cccs2)[C@@H](C)CN([C@@H](C)CO)C(=O)c2cc(N(C)C)ccc2O1 | -23.9 | nt | -21.5 | nt | nt | -6.3
Cc1noc(C)c1S(=O)(=O)Nc1ccc2c(c1)CC(=O)N([C@H](C)CO)C[C@@H](C)[C@@H](CN(C)Cc1ccc(C(=O)Nc3ccccc3N)cc1)O2 | -0.4 | 2.9 | nt | -8.1 | nt | -3.9
